Laboratory results as given in ChEMBL document CHEMBL4007450, “Development of 1,2,4-Oxadiazoles as Potent and Selective Inhibitors of the Human Deacetylase Sirtuin 2: Structure-Activity Relationship, X-ray Crystal Structure, and Anticancer Activity” (J Med Chem, 2017).
The source made the active and inactive calls. No cut-off for these calls is given here.

Key:
[1] = test system: U-937; assay: Cell cycle arrest in human U937 cells assessed as accumulation at S phase at 25 uM after 48 hrs by propidium iodide staining-based FACS analysis; assay type: functional
[2] = test system: NB-4; assay: Induction of apoptosis in human NB4 cells assessed as pre-G1 accumulation at 25 uM after 48 hrs by propidium iodide staining-based FACS analysis; assay type: functional
How it was run: (§1)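 Leukemia cells (U937, NB4, HL-60, K562) were grown in RPMI-1640 with 10% FBS, 2 mM L-glutamine and antibiotics, then treated for 48 h at 5, 10, 25 and 50 μM. 2.5×10^5 cells were stained 30 min in the dark in hypotonic PI buffer (0.1% Triton X-100, 0.1% citrate, 50 µg/mL PI, RNase A). Apoptosis was scored as pre-G1 content by flow cytometry. Duplicates, mean ± SD.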

[3] = test system: K562; assay: Induction of apoptosis in human K562 cells assessed as pre-G1 accumulation at 25 uM after 48 hrs by propidium iodide staining-based FACS analysis; assay type: functional; how it was run: as §1
[4] = test system: MDA-MB-231; assay: Induction of apoptosis in human MDA-MB-231 cells assessed as pre-G1 accumulation at 25 uM after 48 hrs by propidium iodide staining-based FACS analysis; assay type: functional
How it was run: (§2)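 MDA-MB-231 breast cancer cells were grown in DMEM with 10% FBS, 2 mM L-glutamine and antibiotics, then exposed for 48 h at 5, 10, 25 or 50 μM. 2.5×10^5 cells were stained in hypotonic buffer with 50 µg/mL PI, 0.1% Triton X-100, 0.1% citrate and RNase A for 30 min in the dark. Pre-G1 fraction was measured by flow cytometry. Biological duplicates, mean ± SD.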

[5] = test system: OCI-AML-3; assay: Antiproliferative activity against human OCI-AML3 cells harboring NPM1c+, DNMT3A R882C mutant assessed as cell growth inhibition after 48 hrs by WST1 assay; assay type: functional, cell-based; conditions: OCI-AML-3, 48 h
How it was run: (§3)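 WST-1 proliferation assay. Cells plated in triplicate at 5×10^3 cells/well and exposed to increasing compound concentrations for 48 h at 37 °C, 5% CO2. WST-1 reagent was then added for 1 h. IC50 was obtained by nonlinear regression of each cell line's dose-response curve.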

[6] = Antiproliferative activity against human IMS-M2 cells harboring NPM1c+ assessed as cell growth inhibition after 48 hrs by WST1 assay; assay type: functional, cell-based; conditions: IMS-M2, 48 h; how it was run: as §3
[7] = test system: OCI-AML2; assay: Antiproliferative activity against human OCI-AML2 cells harboring DNMT3A R635W mutant assessed as cell growth inhibition after 48 hrs by WST1 assay; assay type: functional, cell-based; conditions: OCI-AML2, 48 h; how it was run: as §3
[8] = test system: MV4-11; assay: Antiproliferative activity against human MV4-11 cells harboring FLT3-ITD [t(4;11)(q21;q23)], MLL/MLLT2(AF4) mutant assessed as cell growth inhibition after 48 hrs by WST1 assay; assay type: functional, cell-based; conditions: MV4-11, 48 h; how it was run: as §3
[9] = test system: Kasumi 1; assay: Antiproliferative activity against human Kasumi-1 cells harboring AML1-ETO [t(8:21)] mutant assessed as cell growth inhibition after 48 hrs by WST1 assay; assay type: functional, cell-based; conditions: Kasumi 1, 48 h; how it was run: as §3
[10] = test system: U-937; assay: Antiproliferative activity against human U937 cells harboring p53+/- assessed as cell growth inhibition after 48 hrs by WST1 assay; assay type: functional, cell-based; conditions: U-937, 48 h; how it was run: as §3
[11] = test system: NB-4; assay: Antiproliferative activity against human NB4 cells harboring PML-RARalpha [t(15;17)(q22;q12)] mutant assessed as cell growth inhibition after 48 hrs by WST1 assay; assay type: functional, cell-based; conditions: NB-4, 48 h; how it was run: as §3
[12] = test system: HL-60; assay: Antiproliferative activity against human p53 deficient HL60 cells assessed as cell growth inhibition after 48 hrs by WST1 assay; assay type: functional, cell-based; conditions: HL-60, 48 h; how it was run: as §3
[13] = test system: KARPAS-299; assay: Antiproliferative activity against human KARPAS299 cells harboring NPM1/ALK, [t(2;5)(p23;q35)] mutant assessed as cell growth inhibition after 48 hrs by WST1 assay; assay type: functional, cell-based; conditions: KARPAS-299, 48 h; how it was run: as §3
[14] = target: T1, NAD-dependent protein deacetylase sirtuin-2 (Homo sapiens, UniProt Q8IXJ6)
T1 sequence (Q8IXJ6 whole entry): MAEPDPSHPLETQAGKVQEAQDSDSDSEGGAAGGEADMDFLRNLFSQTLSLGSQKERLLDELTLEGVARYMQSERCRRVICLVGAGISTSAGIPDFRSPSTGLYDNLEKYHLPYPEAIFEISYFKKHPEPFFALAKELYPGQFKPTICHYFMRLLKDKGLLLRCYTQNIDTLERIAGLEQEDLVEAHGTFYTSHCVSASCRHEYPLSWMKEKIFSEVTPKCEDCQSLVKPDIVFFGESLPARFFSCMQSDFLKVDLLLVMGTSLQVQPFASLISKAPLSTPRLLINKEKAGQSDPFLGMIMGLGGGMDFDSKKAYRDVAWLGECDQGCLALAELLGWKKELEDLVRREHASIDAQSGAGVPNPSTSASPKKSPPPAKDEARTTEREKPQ

[15] = test system: U-937; assay: Induction of apoptosis in human U937 cells assessed as pre-G1 accumulation at 25 uM after 48 hrs by propidium iodide staining-based FACS analysis; assay type: functional; how it was run: as §1
[16] = test system: NB-4; assay: Induction of apoptosis in human NB4 cells assessed as pre-G1 accumulation at 50 uM after 48 hrs by propidium iodide staining-based FACS analysis; assay type: functional; how it was run: as §1
[17] = test system: MDA-MB-231; assay: Induction of apoptosis in human MDA-MB-231 cells assessed as pre-G1 accumulation at 50 uM after 48 hrs by propidium iodide staining-based FACS analysis; assay type: functional; how it was run: as §2
[18] = target: T2, NAD-dependent protein deacetylase sirtuin-3, mitochondrial (Homo sapiens) (UniProt Q9NTG7); assay: Inhibition of human SIRT3 (114 to 380 residues) activity expressed in Escherichia coli using AceCS2 peptide as substrate up to 100 uM after 45 mins in presence of NAD+ by pNCA/GDH-based microplate spectrophotometric analysis
T2 sequence (whole entry): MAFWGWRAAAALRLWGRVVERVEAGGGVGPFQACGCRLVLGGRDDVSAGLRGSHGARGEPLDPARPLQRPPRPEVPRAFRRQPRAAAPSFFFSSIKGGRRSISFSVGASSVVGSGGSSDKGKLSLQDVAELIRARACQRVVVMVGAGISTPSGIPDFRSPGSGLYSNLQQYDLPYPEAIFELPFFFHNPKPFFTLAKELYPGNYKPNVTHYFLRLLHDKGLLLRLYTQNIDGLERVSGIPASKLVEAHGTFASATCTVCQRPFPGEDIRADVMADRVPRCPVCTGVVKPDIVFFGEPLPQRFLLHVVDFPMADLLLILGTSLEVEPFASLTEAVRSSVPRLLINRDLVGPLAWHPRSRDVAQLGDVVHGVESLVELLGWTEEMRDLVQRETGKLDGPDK
How it was run: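 Same pNCA/GDH-coupled 340 nm NADPH read-out as the Sirt2 assay, using 20 mM Na-phosphate pH 7.8 with 3% DMSO at 20 °C for 45 min. Sirt3 (114-380) was used at 5 µM with AceCS2 peptide TRSGacKVMR as substrate. Inhibitors were tested up to 100 µM.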

[19] = target: T3, NAD-dependent protein deacetylase sirtuin-1 (Homo sapiens) (UniProt Q96EB6); assay: Inhibition of human full length SIRT1 activity expressed in Escherichia coli using p53 peptide as substrate up to 100 uM after 45 mins in presence of NAD+ by pNCA/GDH-based microplate spectrophotometric analysis
T3 sequence (whole entry): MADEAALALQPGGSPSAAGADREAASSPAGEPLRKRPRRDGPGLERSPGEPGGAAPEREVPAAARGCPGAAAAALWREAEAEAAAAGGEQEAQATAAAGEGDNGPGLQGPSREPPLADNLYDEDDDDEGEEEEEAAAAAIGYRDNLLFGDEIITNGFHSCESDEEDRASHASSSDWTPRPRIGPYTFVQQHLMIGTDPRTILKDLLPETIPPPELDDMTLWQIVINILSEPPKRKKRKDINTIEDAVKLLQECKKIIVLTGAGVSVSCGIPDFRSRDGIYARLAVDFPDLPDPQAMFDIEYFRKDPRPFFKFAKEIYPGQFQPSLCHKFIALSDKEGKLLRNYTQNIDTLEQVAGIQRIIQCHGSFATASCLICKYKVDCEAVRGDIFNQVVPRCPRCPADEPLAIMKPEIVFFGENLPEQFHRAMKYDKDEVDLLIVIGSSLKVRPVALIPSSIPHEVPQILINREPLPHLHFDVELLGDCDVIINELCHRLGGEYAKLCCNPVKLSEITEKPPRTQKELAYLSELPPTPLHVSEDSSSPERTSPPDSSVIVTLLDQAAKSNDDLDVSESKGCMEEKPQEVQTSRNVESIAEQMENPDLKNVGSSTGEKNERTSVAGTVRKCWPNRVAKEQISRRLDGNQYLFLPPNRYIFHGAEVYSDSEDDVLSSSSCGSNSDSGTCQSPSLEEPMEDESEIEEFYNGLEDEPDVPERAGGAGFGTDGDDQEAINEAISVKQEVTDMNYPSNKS
How it was run: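 Full-length Sirt1 at 2 µM with p53 peptide RHKacKLMFK as substrate. Activity was measured in the same coupled pNCA/GDH mix as for Sirt2 (α-ketoglutarate, NADPH, Na-phosphate pH 7.8, 3% DMSO), following NADPH oxidation at 340 nm at 20 °C for 45 min. Compounds were tested up to 100 µM.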

[20] = target: NAD-dependent protein deacylase sirtuin-5, mitochondrial (Homo sapiens) (UniProt Q9NXA8); assay: Inhibition of human SIRT5 (34 to 302 residues) deacetylase activity expressed in Escherichia coli using Prx1 peptide as substrate up to 100 uM after 45 mins in presence of NAD+ by pNCA/GDH-based microplate spectrophotometric analysis
[21] = test system: U-937; assay: Effect on cell cycle arrest in human U937 cells at 25 uM after 48 hrs by propidium iodide staining-based FACS analysis; assay type: functional
[22] = test system: NB-4; assay: Induction of apoptosis in human NB4 cells assessed as pre-G1 accumulation at 10 uM after 48 hrs by propidium iodide staining-based FACS analysis; assay type: functional, cell-based; how it was run: as §1
[23] = test system: U-937; assay: Induction of apoptosis in human U937 cells assessed as pre-G1 accumulation at 50 uM after 48 hrs by propidium iodide staining-based FACS analysis; assay type: functional; how it was run: as §1
[24] = target: NAD-dependent protein deacylase sirtuin-5, mitochondrial (Homo sapiens) (UniProt Q9NXA8); assay: Inhibition of human SIRT5 (34 to 302 residues) desuccinylase activity expressed in Escherichia coli using peptide as substrate up to 100 uM after 45 mins in presence of NAD+ by pNCA/GDH-based microplate spectrophotometric analysis
[25] = target: NAD-dependent protein deacylase sirtuin-5, mitochondrial (Homo sapiens) (UniProt Q9NXA8); assay: Inhibition of human SIRT5 (34 to 302 residues) desuccinylase activity expressed in Escherichia coli using CPS1 peptide as substrate at 100 uM after 45 mins in presence of NAD+ by pNCA/GDH-based microplate spectrophotometric analysis
[26] = target: NAD-dependent protein deacylase sirtuin-5, mitochondrial (Homo sapiens) (UniProt Q9NXA8); assay: Inhibition of human SIRT5 (34 to 302 residues) deacetylase activity expressed in Escherichia coli using Prx1 peptide as substrate at 100 uM after 45 mins in presence of NAD+ by pNCA/GDH-based microplate spectrophotometric analysis
[27] = test system: HL-60; assay: Induction of apoptosis in human HL60 cells assessed as pre-G1 accumulation at 50 uM after 48 hrs by propidium iodide staining-based FACS analysis; assay type: functional; how it was run: as §1
[28] = target: T3, NAD-dependent protein deacetylase sirtuin-1 (Homo sapiens); conditions: 100 uM
[29] = target: T4, NAD-dependent protein deacetylase sirtuin-2 (Homo sapiens) (UniProt Q8IXJ6); conditions: 5 to 25 uM
T4 sequence (whole entry): T1 sequence (Q8IXJ6 whole entry)

[30] = target: T4, NAD-dependent protein deacetylase sirtuin-2 (Homo sapiens); conditions: 5 to 25 uM; remark: listed apart in the source

Sequence of NAD-dependent protein deacylase sirtuin-5, mitochondrial (Homo sapiens) (Q9NXA8 37-310 limits assumed): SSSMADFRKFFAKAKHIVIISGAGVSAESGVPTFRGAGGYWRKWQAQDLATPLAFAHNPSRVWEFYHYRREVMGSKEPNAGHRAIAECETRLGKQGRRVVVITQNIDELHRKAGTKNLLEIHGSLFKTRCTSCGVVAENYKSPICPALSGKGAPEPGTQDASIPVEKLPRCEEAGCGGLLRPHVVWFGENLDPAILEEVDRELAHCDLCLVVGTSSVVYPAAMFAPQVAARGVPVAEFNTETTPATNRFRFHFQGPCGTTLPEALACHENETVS

IC50 [5]	IC50 [7]	IC50 [8]	IC50 [10]	IC50 [12]	IC50 [13]	IC50 [14]	SMILES	IC50 [6]	IC50 [9]	IC50 [11]	further results
62 µM	37 µM	16 µM	25 µM	30 µM	36 µM	10.4 µM	COc1ccc(-c2noc(CCCBr)n2)cc1	18.4 µM	10.3 µM	12 µM	Activity [1]: Active; Activity [2]: >80%; Activity [3]: >80%; Activity [4]: >80%
						19.8 µM	Fc1ccc(-c2noc(CCCBr)n2)cc1				Activity [15]: 11.1 - 37.1%; Activity [16]: 30 - 40%; Activity [17]: 30 - 40%
66 µM	85 µM	38 µM	> 100 µM	100 µM	25 µM		BrCCCc1nc(-c2ccc(Br)cc2)no1	100 µM	56 µM	49 µM	inhibition [18]: inactive; inhibition [19]: inactive; inhibition [20]: inactive; Activity [21]: inactive; Activity [22]: Active; Activity [23]: >80%; inhibition [24]: inactive
							N#C/C(=C\c1ccc(-c2cc(Cl)ccc2Cl)o1)C(=O)Nc1cccc2ncccc12				inhibition [25]: Active; inhibition [26]: Active; Activity [27]: 6%; inhibition [28]: Active; inhibition [29]: inactive; inhibition [30]: inactive
